MrgX1 agonist – agonists of human MrgX1 receptor. AID 588627. MrgX1-HEK293 cells, Fluo-4 calcium fluorescence, agonist mode; active compounds read high. B-score at 10 µM. 310,000 compounds, 0.44% hits;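 active = calcium response B-score plate-corrected fluorescence ratio at least 3 library SD, with starting fluorescence B-score inside 5 SD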
Target sequence (Q96LB2 whole entry, looked up): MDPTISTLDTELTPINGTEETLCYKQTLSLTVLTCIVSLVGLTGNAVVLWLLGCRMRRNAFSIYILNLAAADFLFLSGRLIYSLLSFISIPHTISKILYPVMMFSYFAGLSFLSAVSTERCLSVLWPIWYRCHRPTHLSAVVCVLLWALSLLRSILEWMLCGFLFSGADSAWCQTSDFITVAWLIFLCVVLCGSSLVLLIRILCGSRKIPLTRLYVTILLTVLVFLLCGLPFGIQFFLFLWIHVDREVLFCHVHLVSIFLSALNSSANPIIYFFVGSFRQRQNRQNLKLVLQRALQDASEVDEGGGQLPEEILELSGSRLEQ
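Assay system: stable human MrgX1 HEK293 cell line. Quantity: 15,000 cells per well. Schedule: cells plated overnight, dye loaded 0.5 h 37 °C, 0.5 h room temperature. Detection: Fluo-4 NW calcium-flux fluorescence, kinetic read. Read-out basis: peak-minus-minimum fluorescence over baseline, converted to B scores. Control set: positive and negative control wells on each plate.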
RGS4 block – inhibitors of human RGS4; P49798; HEK293 M3R/RGS4 inducible, Fluo-4 calcium flux; active compounds read high; triggered by carbachol at its EC20; B-score at 10 µM; 310,000 compounds, 0.45% hits;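 active = B-score, a plate-corrected calcium signal, over three deviations above library mean, with baseline fluorescence within five deviations of library mean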;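 note: RGS4 expression induced by doxycycline in cells with stable M3 receptor; B-score is computed from the integrated fluorescence ratio over baseline after carbachol; higher B-score means a larger calcium signal and so more RGS4 inhibition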
RGS4 act – potentiators or activators of RGS4 | HEK293 M3R/inducible RGS4, carbachol calcium flux Fluo4; active compounds read low | 310,000 compounds, 0.92% hits | B-score at 10 µM | AID 463111;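 active = B-score of the integrated calcium signal more than 4 SD below the library mean, with starting fluorescence not abnormally high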;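 note: negative B-score means reduced calcium response which marks RGS4 activation or potentiation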
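System: HEK293 FlpIn-TREx cells, stable M3R, doxycycline-inducible RGS4. Timing: overnight RGS4 induction, 30 min dye load 37 °C, 20 min compound RT. Also added: carbachol, ECmax concentration. Measured by: Fluo4 fluorescence kinetic imaging of calcium. Evaluation: integrated calcium ratio converted to B score.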
MrgX1 antag – blocks BAM8-22 activation of human MrgX1 receptor; MRGX1-HEK293 calcium flux, Fluo-4, BAM8-22 antagonism; active compounds read low; B-score at 10 µM; 310,000 compounds, 1.3% hits; AID 588676;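 active = calcium-response B-score plate-corrected more than 3 library SD below zero, starting fluorescence within 5 deviations, no agonist response on first addition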;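 note: peak minus trough fluorescence over baseline after final BAM8-22 challenge near maximal dose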
MrgX1 PAM – human MrgX1 positive allosteric modulation, primary screen. Q96LB2. MrgX1-HEK293, Fluo-4 calcium flux, FDSS; active compounds read high. B-score at 10 µM. 310,000 compounds, 0.63% hits. AID 588675;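 active = plate-corrected calcium response at least 3 library SD above typical, normal starting fluorescence, not activating the receptor alone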;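 note: compound read alongside a low EC10 to EC30 dose of BAM8-22 agonist; peak minus trough fluorescence over baseline measured at the second addition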
* hit, by the source's call; i = inactive; . = no result given. An excerpt weighted towards active compounds, which were near 3.5% of everything screened.

SMILES | MrgX1 agonist | RGS4 block | RGS4 act | MrgX1 antag | MrgX1 PAM
COc1ccc(NC(=O)c2cc(S(=O)(=O)N3CCCCC3)ccc2N2CCCCC2)cn1 | i | i | -7* | i | i
N#CCCCN1C(=O)C(=C(C#N)C#N)c2ccccc21 | 33* | i | i | i | i
COC(=O)/C(=C/c1cn(C)c2ccccc12)[N+](=O)[O-] | . | 12* | i | . | .
CCCCCCOc1ccc(/C(C)=N/NC2=NCCN2)cc1[N+](=O)[O-] | i | i | i | i | i
CCc1ccc(-n2c(=O)c3c(C)c(C)sc3n(CC(=O)NCC3CCCO3)c2=O)cc1 (stereo not given) | i | i | i | i | i
COc1ccc(-c2cc(C(=O)OCc3ccccn3)c3ccccc3n2)cc1 | i | i | i | i | i
O=C(O)CCC(=O)Nc1cccc(-c2nc3ccccc3o2)c1 | i | i | i | i | i
Cc1noc(NS(=O)(=O)c2ccc(NC(=O)c3cc(-c4ccccc4Cl)nc4ccccc34)cc2)c1C | 39* | i | i | i | i
COc1ccc(N(CC(=O)NCc2ccccc2)S(=O)(=O)c2c(C)n[nH]c2C)cc1 | i | i | i | i | i
CCOC(=O)C(=O)N1CCN(c2cc3c(cc2[N+](=O)[O-])n(C)c(=O)n3C)CC1 | i | i | i | i | i
CCOC(=O)C1CCCN(C(c2ccccn2)c2c(C)[nH]c3ccccc23)C1 (stereo not given) | i | i | -8.4* | i | i
C[N+]1(CCOC(=O)C2(c3ccccc3)CCCC2)CCCCC1 | i | i | -7.5* | i | i
Cc1cc(C)cc(OCC(=O)Nc2nc(-c3cccnc3)cs2)c1 | i | i | i | i | i
CCn1c(=O)c(CCC(=O)N2CCN(c3ccccn3)CC2)c(C)c2c(C)nn(-c3ccccc3)c21 | i | i | i | i | i
Cc1cc(C)c(C)c(S(=O)(=O)NCC(=O)Nc2ccc(F)cc2)c1C | i | i | i | i | i
N#C/C(=C/c1ccc(N2CCCCC2)cc1)c1cccc(F)c1 | i | i | i | i | i
O=[N+]([O-])c1cc([N+](=O)[O-])c(Oc2c(F)ccc(F)c2F)cc1NN1CCCCC1 | i | i | -7.2* | i | i
CC1CCCCN1CC(=O)Nc1ccc(N2CCCCCC2)cc1 (stereo not given) | i | i | i | i | i
CCC(CO)NC(=O)c1ccccc1C(F)(F)F (stereo not given) | i | i | i | i | i
CCOC(=O)c1cc2sccc2n1CC(=O)C(C)(C)C | i | i | i | i | i
CCN(CC)CCOc1c(Br)ccc2c1sc1nc3n(c(=O)c12)CCC3 | i | i | i | i | i
Cc1ccc(S(=O)(=O)NCCC(=O)NCC(=O)Nc2c(C)cccc2C)cc1C | i | i | i | i | i
CCN(CC)C(=O)CN(c1cc2c(cc1OC)oc1ccccc12)S(=O)(=O)c1ccccc1 | i | . | . | -9.1* | i
Clc1ccc2c(NCc3ccccc3)ccnc2c1 | 32* | i | i | i | i
COc1cccc2cc(CC(=O)c3ccc(C)cc3C)c(=O)oc12 | i | i | i | i | i
SMILES | MrgX1 agonist | RGS4 block | RGS4 act | MrgX1 antag | MrgX1 PAM
Cc1cccn2c(=O)c(/C=C(\C#N)C(N)=O)c(N3CCN(Cc4ccc5c(c4)OCO5)CC3)nc12 | i | i | -8.5* | i | i
O=Cc1ccnc(-c2ccc(OC(=O)c3ccco3)cc2)n1 | 76* | i | i | i | i
CCC1CCCCN1S(=O)(=O)c1ccc(C(=O)Nc2nnc(C3CC3)o2)cc1 (stereo not given) | i | i | i | i | i
COc1cccc(/C=N/NC(=O)c2ccoc2C)c1 | i | i | -8.5* | i | i
O=C(CSc1nnc(COc2ccc(Cl)cc2)o1)NC1CC2CCC1C2 (stereo not given) | i | i | i | -4.7* | i
CC(C)CCNC(=O)CSc1nnc(-c2ccc(S(=O)(=O)N3CCCC3)cc2)n1C | i | i | i | -5.4* | i
